High-throughput results from PubChem.
FXIa inh 1536 – factor XIa (human) inhibition | purified FXIa, Boc-Glu-Ala-Arg-AMC fluorogenic substrate | inhibition, % at 5 µM | actives 0.14% (n = 220,000);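 active means inhibition of at least 40%; inactive means inhibition below 40%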;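 further: fluorescence of freed AMC excited at 355 nm; 0% = enzyme without compound and 100% = no enzyme blank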
thrombin 1536 – thrombin (human) inhibition. P00734. alpha-thrombin, Boc-VPR-AMC fluorogenic substrate cleavage. inhibition, % at 5 µM. actives 0.26% (n = 220,000). AID 1046;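 active means inhibition at or above 40%; inactive means inhibition below 40%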;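 further: 0% = enzyme with no compound and 100% = wells without enzyme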
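Material: human alpha-thrombin enzyme / Medium: pH 7.5 Tris (50 mM) with NaCl 150 mM, Tween 20 0.05% / Compound: single-point dosing at 5 µM, 0.2% DMSO / Incubation: enzyme reaction carried out at room temperature / Detection: AMC fluorescence, 355/460 nm / Read-out basis: percent inhibition scaled between no-compound controls and no-enzyme blanks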
Platelet DG rel – modulates dense granule release in human platelets. human platelet-rich plasma, SFLLRN dense granule ATP release, luminescence. actives 0.22% (n = 300,000). inhibition, %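 (compounds screened at 7.5 µM in platelet-rich plasma)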. AID 1663;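 active means mean replicate score, as percent of positive control, at or above 50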
FXIIa inh 1536 – blocks human coagulation factor XIIa protease activity; P00748; purified FXIIa, Boc-QGR-AMC fluorogenic substrate, 2 h; inhibition, % at 5 µM; actives 0.3% (n = 220,000); AID 800; in the data active means inhibition above about 40%;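 further: 0% = enzyme with no compound and 100% = blank without enzyme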
Wee1 stabilizer – human Wee1 degradation inhibition, primary screen. HeLa Luc-Wee1K328M stability, luciferase luminescence; 100% = proteasome inhibitor MG132 effect. reporter increase, % at 5 µM. actives 1.2% (n = 220,000). AID 1321;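 active means activation above the mean of all tested compounds plus 3 SD, set per screening run, cut at about 8.8% in these data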;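 further: cells exposed to compound for 20 h before luminescence read; 0% = DMSO alone and 100% = MG132 at 30 µM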
Target sequence (P30291 whole entry K328M): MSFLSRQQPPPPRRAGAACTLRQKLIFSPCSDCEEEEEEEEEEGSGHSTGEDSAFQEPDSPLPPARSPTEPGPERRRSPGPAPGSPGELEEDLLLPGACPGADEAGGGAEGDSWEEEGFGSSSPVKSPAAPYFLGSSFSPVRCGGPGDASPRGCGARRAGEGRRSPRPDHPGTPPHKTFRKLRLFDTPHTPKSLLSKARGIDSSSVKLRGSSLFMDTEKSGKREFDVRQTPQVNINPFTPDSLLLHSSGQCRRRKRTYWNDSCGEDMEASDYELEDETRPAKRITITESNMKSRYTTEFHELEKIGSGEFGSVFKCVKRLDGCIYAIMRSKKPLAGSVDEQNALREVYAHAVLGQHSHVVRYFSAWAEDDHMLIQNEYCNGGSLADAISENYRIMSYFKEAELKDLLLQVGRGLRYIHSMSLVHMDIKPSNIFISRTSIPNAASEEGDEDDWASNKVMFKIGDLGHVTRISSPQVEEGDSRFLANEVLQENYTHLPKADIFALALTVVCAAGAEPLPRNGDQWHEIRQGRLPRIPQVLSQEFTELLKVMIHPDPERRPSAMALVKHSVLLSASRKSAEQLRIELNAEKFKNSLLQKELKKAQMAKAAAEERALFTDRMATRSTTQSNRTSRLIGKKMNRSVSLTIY
hK5 inh – inhibitors of human kallikrein 5 | actives 0.59% (n = 210,000) | Q9Y337 | inhibition, % at 5 µM | recombinant hK5, fluorogenic AMC substrate cleavage;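 active means inhibition of 40% or more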;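 further: 0% = enzyme controls without compound and 100% = no-enzyme blanks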
* = called active by the depositor; . = not tested or not shown. Shown are actives, neighbours in structure and some others; about 1.8% of the full set was active somewhere.

SMILES	FXIa inh 1536	thrombin 1536	Platelet DG rel	FXIIa inh 1536	Wee1 stabilizer	hK5 inh
Cc1ccc(NC(=O)c2noc3c2CCC3)cc1C	1.7	-2.7	12.9	0.1	-0.1	-34.3
Cc1ccc(N(C(=O)c2csnn2)C(C(=O)NC2CCCCC2)c2cccnc2)c(C)c1 (stereo not drawn)	.	.	5.1	.	.	.
CCn1c(C)nc2cc(C(=O)NNC(=S)Nc3ccc(OC)cc3)ccc21	-1.9	.	-0.5	3.9	0.6	-12.3
CC(C)CNS(=O)(=O)c1ccc(OCC(=O)Nc2ccc(F)cc2F)cc1	12.2	0.9	-2.5	20.7	9.0*	-5.2
CCNC(=O)COc1ncnc2scc(-c3ccc(F)cc3)c12	-4.8	3.0	12.0	0.9	2.1	-15.0
Cc1ccc(S(=O)(=O)N2CCN(C(=O)N3CCOCC3)C2c2ccc(N(C)C)cc2)cc1 (stereo not drawn)	3.5	3.4	-2.7	10.5	13.8*	8.1
Cc1ccc(CN(C)CC(=O)Nc2ccc3c(c2)CCC3)cc1	29.8	2.1	5.5	31.1	-1.1	47.3*
O=C1NCCN1C(=O)c1cccc(Cl)c1	-0.6	1.1	.	6.7	11.9*	-1.9
COc1cc(/C=N/NC(=O)COc2ccc(-n3cnnn3)cc2)ccc1OCC(N)=O	-0.3	4.6	13.6	14.7	9.2*	4.4
CC(NS(C)(=O)=O)C(c1cccs1)N1CCN(Cc2ccccc2)CC1 (stereo not drawn)	1.8	-0.7	65.3*	8.6	1.9	3.6
CCc1cc(C(=O)c2ccc(OC)cc2)c(NC(=O)CC(C)(C)CC(=O)O)s1	0.4	-2.4	2.0	7.5	8.4	0.3
CCn1c(=O)cc(SCC(=O)N2CCCCC2)c2ccccc21	5.1	12.8	11.4	18.8	0.6	121.2*
CCOc1ccc(OCC)c(NC(=O)C2CCCN(S(=O)(=O)c3cnc[nH]3)C2)c1 (stereo not drawn)	8.7	40.3*	-0.7	4.8	-0.9	11.2
CC(C)[C@H](NC(=O)OCc1ccccc1)C(=O)N[C@@H](Cc1c[nH]c2ccccc12)C(=O)O	.	.	-3.4	.	.	.
CC(C)COc1ccc(C(=O)Nc2ccc(NC(=O)c3ccco3)c(Cl)c2)cc1	2.1	-2.1	49.7*	9.3	-0.6	-14.1
O=C(Nc1ccc(Cl)cc1)c1ccc(OC2CSC2)cc1	0.9	-11.4	3.7	-2.3	20.9*	-3.2
CCOc1ccc(-n2c(SCC(=O)Nc3cc(C)on3)nnc2-c2c[nH]c3ccccc23)cc1	18.3	0.2	0.1	47.8*	1.3	30.7
NC(=O)NOCc1ccccc1	45.5*	11.9	-3.1	27.7	-0.4	22.6
COCc1nnc(NC(=O)c2ccc(NC(C)=O)cc2)s1	6.4	3.5	1.8	20.9	-0.4	6.4
COc1ccc(-c2cc(-c3ccccc3)n[nH]2)c(O)c1	-1.3	-0.6	7.6	0.9	10.2*	-16.5
O=C(Nc1cc([N+](=O)[O-])ccc1N1CCCC1)c1cccs1	.	.	1.7	.	.	.
CC(C)N(C(=S)NC1CCCCC1)c1ccccc1	-1.0	-3.2	1.0	9.1	3.5	4.1
Cc1c(C#N)c(O)n(C)c(=O)c1N=Nc1ccc(S(N)(=O)=O)cc1	25.2	56.6*	-4.3	29.3	-0.6	24.8
COc1ccc(N(C(=O)c2ccco2)S(=O)(=O)c2cccs2)cc1	10.6	17.1	-1.4	18.7	-1.7	-7.6
COC(=O)c1cccc(NC(=O)Nc2ccc(Cl)cc2Cl)c1	21.3	40.0	18.6	19.8	5.6	41.9*
SMILES	FXIa inh 1536	thrombin 1536	Platelet DG rel	FXIIa inh 1536	Wee1 stabilizer	hK5 inh
O=C(NCC1CC1)[C@]1(C(F)(F)F)C[C@H](CCC2CCCCC2)CCCO1	.	.	2.1	.	.	.
O=[N+]([O-])c1c(Nc2ccc(O)cc2)cc(Cl)c2nonc12	.	.	55.6*	.	.	.
CN(CC(=O)Nc1ccc(N2CCOCC2)cc1)C(=O)CSc1ccc(Br)cc1	.	.	-11.2	.	.	.
Cc1c(O)ccc(-c2n[nH]c(C(=O)O)c2-c2nc3ccccc3s2)c1O	25.3	13.1	-0.6	17.5	10.0*	6.2
CN(C)C(=O)c1c2c(nc3ccccc13)-c1ccccc1CC2	-1.4	-0.6	-0.3	8.2	8.9*	-1.4
COc1ccc(CCNC(=O)c2nn(C)c3c2CS(=O)(=O)c2ccccc2-3)c(OC)c1	.	.	13.3	.	.	.
C(=N\Nc1nccc(-c2cccnc2)n1)/c1ccccc1	-1.1	-4.8	31.5	1.4	0.2	1.5
